Article PMC3960632 (British Journal of Cancer, 2014)
Blank lines part the entries; values can stand above or below the compound they belong to.

Columns and labels:
recombinant AKR1C1-4 = conditions: ref Hebert et al, 2013; cited from earlier work
primary CLL cells = test: Primary CLL cell apoptosis; format: cell-based, human; conditions: 24 h; 0.5 mM BEZ, 5 μM MPA, 5.1 μM 4-MDDT; n=4 samples
In short: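 Patient blood mononuclear cells isolated on Ficoll, with consent and ethical approval. Co-cultured 10:1 on non-CD40L-expressing L-cell fibroblast stroma in 96-well plates. Treated in triplicate for 24 h against solvent control. Viability read by annexin V/propidium iodide staining and flow cytometry; n=4 patient samples ± s.e.m.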

[1] = system: HL-60, K562 and KG1a AML cell lines; test: Cumulative cell counts / viability of AML cell lines; format: cell-based; conditions: 7 days, 5 μM MPA, 50 μM 4-MDDT
In short: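 HL60, K562 and KG1a cells kept in RPMI-1640 with L-glutamine, 10% heat-inactivated FBS and penicillin/streptomycin at 37 °C, 5% CO2, passaged every 2 days at 0.25–1.5 × 10^6 cells/ml. Treated 7 days at 1 × 10^4 cells/well or 0.25 × 10^6 cells/ml in flasks, with DMSO/ethanol solvent controls. Cumulative viable counts by manual counting or flow cytometry with viable gates and counting beads. Mean of ≥3 experiments ± s.e.m.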

HL-60 cells = test: HL-60 differentiation; format: cell-based; conditions: 5 μM MPA, 50 μM 4-MDDT
In short: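 HL-60 cells grown in RPMI-1640 with 10% heat-inactivated FBS at 37 °C, 5% CO2. Treated 7 days and re-fed and re-treated every 2 days, with solvent controls. At day 7, PE-CD11b staining read by flow cytometry, mean of ≥3 experiments ± s.e.m. Cytospins from 75–100 μl of culture were air-dried, methanol-fixed and Jenner–Giemsa stained for morphology.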

recombinant AKR1C3 = molecular target: T1, recombinant AKR1C3 (Homo sapiens, UniProt P42330); test: AKR1C-diaphorase; format: biochemical; conditions: freshly prepared solution
T1 sequence (P42330 1-323): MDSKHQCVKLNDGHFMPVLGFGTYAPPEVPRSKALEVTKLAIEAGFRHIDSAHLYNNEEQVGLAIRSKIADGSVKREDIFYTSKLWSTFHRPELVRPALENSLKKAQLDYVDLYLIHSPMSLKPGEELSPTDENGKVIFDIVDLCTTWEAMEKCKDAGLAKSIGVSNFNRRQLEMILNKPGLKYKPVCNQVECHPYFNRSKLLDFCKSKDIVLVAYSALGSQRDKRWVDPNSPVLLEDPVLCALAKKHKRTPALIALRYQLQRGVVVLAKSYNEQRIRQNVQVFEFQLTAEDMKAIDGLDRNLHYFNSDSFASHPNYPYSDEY

[2] = Stability of the DMSO solution; format: physicochemical; conditions: solution in DMSO

Compound: O=C(O)c1cccc(S(=O)(=O)N2CCc3ccccc3C2)c1 [A1, 3-(3,4-dihydro-1H-isoquinoline-2-sulphonyl)-benzoic acid]
- AKR1C3 selectivity in the CRT screen (recombinant AKR1C1-4): AKR1C3-selective inhibitors

Compound: O=C(N1CCOCC1)N1CCN(c2ccc(Cl)cc2)CC1 [A9, [4-(4-chloro-phenyl)-piperazin-1-yl]-morpholin-4-yl-methanone]
- AKR1C3 selectivity in the CRT screen (recombinant AKR1C1-4): AKR1C3-selective inhibitors

Compound: CC(C)(Oc1ccc(CCNC(=O)c2ccc(Cl)cc2)cc1)C(=O)O [BEZ, bezafibrate]
- apoptosis of CLL cells, single agent (primary CLL cells): neither BEZ nor MPA as single agents markedly increased apoptosis

Compound: CC(=O)O[C@]1(C(C)=O)CC[C@H]2[C@@H]3C[C@H](C)C4=CC(=O)CC[C@]4(C)[C@H]3CC[C@@]21C [MPA, medroxyprogesterone acetate]
- AML cell killing when combined with BEZ ([1]; with 0.5 mM BEZ, NCI compounds at 10 times the IC50, 10 μM A1/A6/A9): greatly enhanced AML cell killing
- anti-proliferative effect, agent alone ([1]; NCI compounds at 10 times the IC50): moderate but statistically anti-proliferative effect
- HL-60 cell differentiation in response to ATRA (HL-60 cells; day 7, with 10 nM ATRA): promoted the differentiation of HL-60 cells
- HL-60 cell differentiation (CD11b, phenotypic changes) combined with BEZ (HL-60 cells; day 7, with 0.5 mM BEZ): strongly promoted HL-60 cell differentiation
- apoptosis of CLL cells, single agent (primary CLL cells): neither BEZ nor MPA as single agents markedly increased apoptosis

- AKR1C3-inhibitory activity (recombinant AKR1C3): no AKR1C3-inhibitory activity
Compound: CN(C)[C@@H]1C(O)=C(C(N)=O)C(=O)[C@@]2(O)C(O)=C3C(=O)c4c(O)cccc4[C@@](C)(O)[C@H]3C[C@@H]12 [tetracycline]
- chemical stability [2]: rapid conversion of the dissolved tetracycline to an unknown breakdown product
